Data: ChEMBL document CHEMBL4041520, “Novel pyrimidine-2,4-dione-1,2,3-triazole and furo[2,3-d]pyrimidine-2-one-1,2,3-triazole hybrids as potential anti-cancer agents: Synthesis, computational and X-ray analysis and biological evaluation” (Eur J Med Chem, 2017)
pIC50: −log10 of the molar value.

system: A549; test: Antiproliferative activity against human A549 cells after 72 hrs by MTT assay; format: functional, cell-based; conditions: A549, 72 h
How it was run: (§1)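 Monolayers grown in DMEM with 10% FBS and 2 mM L-glutamine at 37 °C, 5% CO2. Cells seeded at 5000 per well on day 0. Compounds added in five 10-fold dilutions (0.01–100 µM), DMSO ≤0.1%, for 72 h. MTT absorbance converted to percentage growth versus untreated wells. IC50 by linear regression of the dose-response curve; highest concentration reported when not reached. Quadruplicate points, three experiments.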

First: CCCCCCC#Cc1c(CCCCCC)oc2nc(=O)n(Cc3cn(Cc4ccccc4)nn3)cc12
Second: CCCCCCC#Cc1c(CCCCCC)oc2nc(=O)n(Cc3cn(-c4ccc(Cl)cc4)nn3)cc12
The pIC50 of the first is higher: 4.66 for the first, less than 4.00 for the second. The first is the more potent here.

First: O=c1[nH]c(=O)n(Cc2cn(-c3ccccc3F)nn2)cc1I
Second: O=c1[nH]c(=O)n(Cc2cn(-c3ccccc3F)nn2)cc1Br
The pIC50 of the first is higher: 4.02 for the first, less than 4.00 for the second.

O=c1nc2oc(C3CC3)c(C#CC3CC3)c2cn1Cc1cn(-c2ccc(Cl)cc2)nn1 and O=c1nc2oc(CCCCl)cc2cn1Cc1cn(-c2ccc(Cl)cc2)nn1 are within 0.2 log units of each other in pIC50: 4.41 for the first, 4.28 for the second.

O=c1c(Br)cn(Cc2cn(-c3cc(Cl)cc(Cl)c3)nn2)c(=O)n1Cc1cn(-c2cc(Cl)cc(Cl)c2)nn1 and O=c1[nH]c(=O)n(Cc2cn(-c3cc(Cl)cc(Cl)c3)nn2)cc1Br are within 0.2 log units of each other in pIC50: 4.02 for the first, 4.09 for the second.

Compound CCCCCc1ccc(C#Cc2c(-c3ccc(CCCCC)cc3)oc3nc(=O)n(Cc4cn(-c5ccc(Cl)cc5)nn4)cc23)cc1 has a pIC50 of less than 4.00.

system: HepG2; test: Antiproliferative activity against human HepG2 cells after 72 hrs by MTT assay; format: functional, cell-based; conditions: HepG2, 72 h; how it was run: as §1

First: CCCCCCC#Cc1c(CCCCCC)oc2nc(=O)n(Cc3cn(Cc4ccccc4)nn3)cc12
Second: CCCCCCC#Cc1c(CCCCCC)oc2nc(=O)n(Cc3cn(-c4ccc(Cl)cc4)nn3)cc12
The pIC50 of the first is higher: 4.59 for the first, less than 4.00 for the second. The first is the more potent here.

O=c1[nH]c(=O)n(Cc2cn(-c3ccccc3F)nn2)cc1I and O=c1[nH]c(=O)n(Cc2cn(-c3ccccc3F)nn2)cc1Br cannot be ordered by pIC50: less than 4.00 for the first, less than 4.00 for the second.

Compared with O=c1nc2oc(C3CC3)c(C#CC3CC3)c2cn1Cc1cn(-c2ccc(Cl)cc2)nn1, O=c1nc2oc(CCCCl)cc2cn1Cc1cn(-c2ccc(Cl)cc2)nn1 is 0.36 log units lower in pIC50: 4.41 for the first, 4.05 for the second.

First: O=c1c(Br)cn(Cc2cn(-c3cc(Cl)cc(Cl)c3)nn2)c(=O)n1Cc1cn(-c2cc(Cl)cc(Cl)c2)nn1
Second: O=c1[nH]c(=O)n(Cc2cn(-c3cc(Cl)cc(Cl)c3)nn2)cc1Br
The pIC50 of the first is 0.75 log units lower: 4.37 for the first, 5.12 for the second.

CCCCCc1ccc(C#Cc2c(-c3ccc(CCCCC)cc3)oc3nc(=O)n(Cc4cn(-c5ccc(Cl)cc5)nn4)cc23)cc1 was tested, and the pIC50 was less than 4.00.

system: CFPAC-1; test: Antiproliferative activity against human CFPAC-1 cells after 72 hrs by MTT assay; format: functional, cell-based; conditions: CFPAC-1, 72 h; how it was run: as §1

Going from CCCCCCC#Cc1c(CCCCCC)oc2nc(=O)n(Cc3cn(Cc4ccccc4)nn3)cc12 to CCCCCCC#Cc1c(CCCCCC)oc2nc(=O)n(Cc3cn(-c4ccc(Cl)cc4)nn3)cc12, the pIC50 falls from 4.56 to less than 4.00. The first is the more potent here.

O=c1[nH]c(=O)n(Cc2cn(-c3ccccc3F)nn2)cc1I and O=c1[nH]c(=O)n(Cc2cn(-c3ccccc3F)nn2)cc1Br cannot be ordered by pIC50: less than 4.00 for the first, less than 4.00 for the second.

First: O=c1nc2oc(C3CC3)c(C#CC3CC3)c2cn1Cc1cn(-c2ccc(Cl)cc2)nn1
Second: O=c1nc2oc(CCCCl)cc2cn1Cc1cn(-c2ccc(Cl)cc2)nn1
The pIC50 of the first is higher: 4.45 for the first, less than 4.00 for the second. The first is the more potent here.

First: O=c1c(Br)cn(Cc2cn(-c3cc(Cl)cc(Cl)c3)nn2)c(=O)n1Cc1cn(-c2cc(Cl)cc(Cl)c2)nn1
Second: O=c1[nH]c(=O)n(Cc2cn(-c3cc(Cl)cc(Cl)c3)nn2)cc1Br
The pIC50 of the first is lower: less than 4.00 for the first, 5.26 for the second. The second is the more potent here.

Work on CCCCCc1ccc(C#Cc2c(-c3ccc(CCCCC)cc3)oc3nc(=O)n(Cc4cn(-c5ccc(Cl)cc5)nn4)cc23)cc1 yielded a pIC50 of less than 4.00.

system: HeLa; test: Antiproliferative activity against human HeLa cells after 72 hrs by MTT assay; format: functional, cell-based; conditions: not given; how it was run: as §1

First: CCCCCCC#Cc1c(CCCCCC)oc2nc(=O)n(Cc3cn(Cc4ccccc4)nn3)cc12
Second: CCCCCCC#Cc1c(CCCCCC)oc2nc(=O)n(Cc3cn(-c4ccc(Cl)cc4)nn3)cc12
The pIC50 of the first is higher: 4.63 for the first, less than 4.00 for the second.

First: O=c1[nH]c(=O)n(Cc2cn(-c3ccccc3F)nn2)cc1I
Second: O=c1[nH]c(=O)n(Cc2cn(-c3ccccc3F)nn2)cc1Br
The pIC50 of the first is lower: less than 4.00 for the first, 4.03 for the second.

Compared with O=c1nc2oc(C3CC3)c(C#CC3CC3)c2cn1Cc1cn(-c2ccc(Cl)cc2)nn1, O=c1nc2oc(CCCCl)cc2cn1Cc1cn(-c2ccc(Cl)cc2)nn1 is 0.57 log units lower in pIC50: 4.79 for the first, 4.22 for the second. The first is the more potent here.

First: O=c1c(Br)cn(Cc2cn(-c3cc(Cl)cc(Cl)c3)nn2)c(=O)n1Cc1cn(-c2cc(Cl)cc(Cl)c2)nn1
Second: O=c1[nH]c(=O)n(Cc2cn(-c3cc(Cl)cc(Cl)c3)nn2)cc1Br
The pIC50 of the first is lower: less than 4.00 for the first, 5.07 for the second. The second is the more potent here.

Work on CCCCCc1ccc(C#Cc2c(-c3ccc(CCCCC)cc3)oc3nc(=O)n(Cc4cn(-c5ccc(Cl)cc5)nn4)cc23)cc1 yielded a pIC50 of less than 4.00.

system: SW-620; test: Antiproliferative activity against human SW620 cells after 72 hrs by MTT assay; format: functional, cell-based; conditions: SW-620, 72 h; how it was run: as §1

First: CCCCCCC#Cc1c(CCCCCC)oc2nc(=O)n(Cc3cn(Cc4ccccc4)nn3)cc12
Second: CCCCCCC#Cc1c(CCCCCC)oc2nc(=O)n(Cc3cn(-c4ccc(Cl)cc4)nn3)cc12
The pIC50 of the first is higher: 4.49 for the first, less than 4.00 for the second. The first is the more potent here.

O=c1[nH]c(=O)n(Cc2cn(-c3ccccc3F)nn2)cc1I and O=c1[nH]c(=O)n(Cc2cn(-c3ccccc3F)nn2)cc1Br cannot be ordered by pIC50: less than 4.00 for the first, no more than 4.00 for the second.

Going from O=c1nc2oc(C3CC3)c(C#CC3CC3)c2cn1Cc1cn(-c2ccc(Cl)cc2)nn1 to O=c1nc2oc(CCCCl)cc2cn1Cc1cn(-c2ccc(Cl)cc2)nn1, the pIC50 falls from 4.43 to less than 4.00.

Going from O=c1c(Br)cn(Cc2cn(-c3cc(Cl)cc(Cl)c3)nn2)c(=O)n1Cc1cn(-c2cc(Cl)cc(Cl)c2)nn1 to O=c1[nH]c(=O)n(Cc2cn(-c3cc(Cl)cc(Cl)c3)nn2)cc1Br, the pIC50 rises from less than 4.00 to 5.01.

In the case of CCCCCc1ccc(C#Cc2c(-c3ccc(CCCCC)cc3)oc3nc(=O)n(Cc4cn(-c5ccc(Cl)cc5)nn4)cc23)cc1, the pIC50 was less than 4.00.

system: NIH3T3; test: Antiproliferative activity against mouse NIH/3T3 cells after 72 hrs by MTT assay; format: cell-based; conditions: NIH3T3, 72 h; how it was run: as §1

Compared with O=c1c(Br)cn(Cc2cn(-c3cc(Cl)cc(Cl)c3)nn2)c(=O)n1Cc1cn(-c2cc(Cl)cc(Cl)c2)nn1, O=c1[nH]c(=O)n(Cc2cn(-c3cc(Cl)cc(Cl)c3)nn2)cc1Br is 0.57 log units higher in pIC50: 5.37 for the first, 5.94 for the second. The second is the more potent here.

Compound O=c1[nH]c(=O)n(Cc2cn(-c3ccccc3F)nn2)cc1Br has a pIC50 of 4.23.

system: WI-38; test: Antiproliferative activity against human WI38 cells after 72 hrs by MTT assay; format: cell-based; conditions: WI-38, 72 h; how it was run: as §1

Going from CCCCCCC#Cc1c(CCCCCC)oc2nc(=O)n(Cc3cn(Cc4ccccc4)nn3)cc12 to CCCCCCC#Cc1c(CCCCCC)oc2nc(=O)n(Cc3cn(-c4ccc(Cl)cc4)nn3)cc12, the pIC50 falls from 4.63 to less than 4.00.

O=c1[nH]c(=O)n(Cc2cn(-c3ccccc3F)nn2)cc1I and O=c1nc2oc(CCCCl)cc2cn1Cc1cn(-c2ccc(Cl)cc2)nn1 are the same in pIC50: 4.14 for the first, 4.14 for the second.

Going from O=c1nc2oc(C3CC3)c(C#CC3CC3)c2cn1Cc1cn(-c2ccc(Cl)cc2)nn1 to CCCCCc1ccc(C#Cc2c(-c3ccc(CCCCC)cc3)oc3nc(=O)n(Cc4cn(-c5ccc(Cl)cc5)nn4)cc23)cc1, the pIC50 falls from 5.50 to less than 4.00. The first is the more potent here.
